Bioassay records from PubChem.
S100A4 inh HTS – inhibitors of human S100A4 binding to myosin IIA peptide. P26447. S100A4/TAMRA-MyoIIA peptide fluorescence polarization. inhibition, % at 10.7 µM. 360,000 compounds, 0.14% hits. AID 652163;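 active = mean inhibition of at least 70% across replicates, with every replicate also reaching that level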
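Material: human S100A4 monomer with TAMRA-labelled myosin IIA peptide; buffer or medium: HEPES pH 7.2 with CaCl2, KCl, NaCl, DTT, Triton; compound dosing: one concentration per compound; schedule: 5 min incubation before reading; benchmarks: neutral control DMSO, positive control TFP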
Casp6 inh – inhibitors of human caspase-6 | P55212 | purified caspase-6, Z-VEID-R110 cleavage fluorescence | inhibition, % at 12.5 µM | 350,000 compounds, 0.53% hits;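 active = mean inhibition across replicates at least about 35%, with every replicate also reaching that limit, limit read from the data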
rRNA inh HTS – inhibits bacterial ribosomal RNA function over humanized ribosomes; E. coli WT GFP vs humanized-ribosome RFP mutants, fluorescence, 24 h; stronger effect = lower value; DMSO median 0, no signal -100; GFP signal change (wild-type ribosome), % (concentration not given with the values); 350,000 compounds, 1.6% hits; AID 720706;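 active = significant combined selectivity score with lowered wild-type GFP, culture density cut under 30%, mutant RFP and density less affected; inactive = any of these conditions unmet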
ERAP1 inh – ERAP1 (human) enzyme inhibition; recombinant ERAP1, Leu-AMC fluorescence, 60 min; AID 652197; 340,000 compounds, 0.15% hits; inhibition, % at 10.7 µM;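 active = mean replicate inhibition of at least 30%, or all replicates individually reaching that 30% level; inactive = mean below 30% and not every replicate reaching it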
ARNT TACC3 PPI – disrupts binding between human ARNT and TACC3; Q9Y6A5; 390,000 compounds, 0.66% hits; inhibition, % at 9.99 µM; AlphaScreen His-ARNT PAS-B/GST-TACC3 binding, luminescence; TACC3 fragment carries E629A point mutation;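 active = mean inhibition of replicates at least 50% and at least half of replicates each reaching 50%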
PGC1a acetyl inh – modulators of PGC1a acetylation; U2OS PGC1a acetylation, AlphaScreen anti-acetyl-lysine; with virally co-expressed GCN5 acetyltransferase; inhibition, % at 15.6 µM; 350,000 compounds, 0.17% hits;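 active = every replicate shows inhibition of at least 40%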
Of the large screens only hits and unclear results are named; the others gave an inactive call. In the library only some 2.4% were active in any assay of this set; here they are far more common.

O=C(NCCCNC1CCCCC1)c1ccc(/C=N/O)nc1	none (no result: S100A4 inh HTS, Casp6 inh, rRNA inh HTS, ERAP1 inh)
COc1ccccc1/C=C/C(=O)Nc1ccc(S(=O)(=O)Nc2cc(C)on2)cc1	rRNA inh HTS -35.0
O=C(NCC(=O)N1CC=C(c2ccccc2)CC1)c1ccccc1Br	Casp6 inh 80.0
O=S(=O)(c1ccc(NC(=S)N/N=C/c2ccc(O)c(O)c2)cc1)N1CCOCC1	Casp6 inh 40.0 (no result: ERAP1 inh)
COc1ccc(C)cc1NS(=O)(=O)c1ccc2c(c1)n(C)c(=O)n2C	none
C[C@@H]1CCCCO[C@@H](CN(C)C(=O)c2ccncc2)[C@H](C)CN([C@@H](C)CO)C(=O)c2cc(NC(=O)c3ccncc3)ccc2O1	none
O=C(CSc1nc2ccccc2c(=O)n1-c1ccccc1)NCC1CCCO1 (stereo unspecified)	ERAP1 inh 82.0 (no result: Casp6 inh)
O=C1/C(=C\c2cc([N+](=O)[O-])ccc2O)SC(=S)N1Cc1ccc(Cl)cc1	none
CN(C=O)c1ccc(CSc2ccccc2)cc1	rRNA inh HTS -29
COc1ccc(-c2ccc3n(c2=O)C[C@@H]2[C@@H](CO)[C@H](C(=O)Nc4ccccc4)N(C)[C@H]32)cc1	none (no result: ARNT TACC3 PPI)
CC(C)Cc1nnc(NS(=O)(=O)c2ccccc2)s1	rRNA inh HTS -17 (no result: ARNT TACC3 PPI)
CC1=C(C(=O)OCc2ccccc2)C(c2ccc3ccccc3c2)NC(=O)N1CCCC(=O)O (stereo unspecified)	rRNA inh HTS -16
CC(C)CN(C(=O)COC(=O)/C=C/c1ccccc1)C1CCS(=O)(=O)C1 (stereo unspecified)	Casp6 inh 39.0 (no result: rRNA inh HTS)
COc1cccc(NC(=O)CSc2nn3c(=O)c(C)nnc3s2)c1	ARNT TACC3 PPI 66.6 (no result: PGC1a acetyl inh)
O=C(NC1CCCC1)[C@@H]1[C@@H](CO)[C@@H]2Cn3c(cccc3=O)[C@@H]2N1CCc1ccccc1	none (no result: ARNT TACC3 PPI)
CS(=O)(=O)N1CC(=O)N2[C@H](C1)[C@@H](c1ccc(Br)cc1)[C@@H]2CO	none (no result: ARNT TACC3 PPI)
CN(C(=O)CSc1nc2c(c(=O)[nH]1)CCCC2)C1CCCCC1	rRNA inh HTS -15.4
C[C@@H]1CN([C@H](C)CO)C(=O)c2cc(-c3ccccc3F)cnc2O[C@H]1CN(C)Cc1cccc(F)c1	none (no result: rRNA inh HTS)
CO[C@H]1CN(C)C(=O)c2cc(NC(=O)Nc3ccccc3)ccc2OC[C@H](C)N(C(=O)Nc2c(C)noc2C)C[C@@H]1C	none
COc1cccc(C(=O)NC2C(=O)N3C(C(=O)O)=C(COC(C)=O)CSC23)c1 (stereo unspecified)	none
Cc1ccc(C(=O)OCC(=O)Nc2cccc(S(=O)(=O)NC3=NCCCCC3)c2)c(C)c1	rRNA inh HTS -22
CCCCCCCCCCCCCCC(O)C[N+](C)(CCO)CCO (stereo unspecified)	ERAP1 inh 64
COc1ccc(F)cc1C1=CC(=O)C[C@H](c2ccc3c(c2)OCO3)C1	Casp6 inh 52
C[C@H]1CCCCO[C@H](CN(C)C(=O)c2ccccc2)[C@@H](C)CN([C@@H](C)CO)C(=O)c2cc(NC(=O)CCCN(C)C)ccc2O1	none
Cc1c(Cc2ccccc2)c(=O)oc2cc(OCC(=O)NC(Cc3ccc(Cl)cc3)C(=O)O)ccc12 (stereo unspecified)	rRNA inh HTS -27
O=S(=O)(NCCc1ccncc1)c1ccc(Br)cc1	none (no result: S100A4 inh HTS, Casp6 inh, rRNA inh HTS, ERAP1 inh, PGC1a acetyl inh)
CN(c1ccccc1)S(=O)(=O)c1ccc(Cl)c(C(=O)OCC(=O)c2c(N)n(C)c(=O)n(C)c2=O)c1	rRNA inh HTS -21.1 (no result: ARNT TACC3 PPI)
CC(C)c1ccc(-c2nnc(SCC(=O)NC3CC3)n2C)cc1	Casp6 inh 52.9 (no result: PGC1a acetyl inh)
C[C@@H]1CCCCO[C@@H](CN(C)Cc2ccc(C(F)(F)F)cc2)[C@H](C)CN([C@@H](C)CO)C(=O)c2cc(NC(=O)Nc3ccc4c(c3)OCO4)ccc2O1	none
CCCCCc1ccc(CC(=O)N2CCOCC2)cc1	Casp6 inh 50.3
CCOC(=O)/C(=N\Nc1ccccc1)P(=O)(c1ccccc1)c1ccccc1	rRNA inh HTS -36.8
COc1ccc(OCC(=O)Nc2ccc(S(=O)(=O)Nc3cc(C)on3)cc2)cc1	none
CC1CCc2c(c3ccccc3n2C(=O)CCl)C1 (stereo unspecified)	Casp6 inh 96
C[n+]1ccccc1/C=C/c1ccc2ncccc2c1	ERAP1 inh 40.3 (no result: PGC1a acetyl inh)
Cc1noc(C)c1NC(=O)Nc1cccc2c1O[C@@H](CN(C)C(=O)Nc1ccc3c(c1)OCO3)[C@H](C)CN([C@H](C)CO)C2=O	none
COc1ccc(-n2c(=O)cc(N3CCN(c4ccccc4)CC3)[nH]c2=O)cc1	none (no result: S100A4 inh HTS, Casp6 inh, rRNA inh HTS, ERAP1 inh)
CS/C(=N\S(=O)(=O)c1cccs1)Nc1ccc(Cl)cc1	rRNA inh HTS -29.8 (no result: PGC1a acetyl inh)
Cc1cnc(NC(=O)Cc2c[nH]c3ccccc23)s1	rRNA inh HTS -22 (no result: ARNT TACC3 PPI)
CN(C)C(=O)c1cccc(-c2ccc([C@H]3[C@@H](C#N)N(C(=O)C4CCCC4)[C@H]3CO)cc2)c1	none (no result: ARNT TACC3 PPI)
